# Data published in ChEMBL document CHEMBL1123566, “Synthesis and cardiac electrophysiological activity of 2- and 3-[(substituted phenyl)alkyl]quinuclidines. Structure-activity relationships” (1987).
# Where “and” joins values, the source holds several entries; their conditions need not be identical. Identical values can stand only once.
# Legend:
# [1] = species on record: Canis familiaris; assay: In vitro electrophysiological evaluation in canine cardiac Purkinje fibres reported as percent change Vmax at 10 uM at concentration range of 5-50 uM; assay type: functional; conditions: Canis lupus familiaris, Purkinje fiber
# Outline: (§1)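 Canine cardiac Purkinje fibers, intracellular recording, paced at a basic cycle length of 1 s. APD95 and Vmax are recorded together across cumulative concentrations. Compound is a 10 mM aqueous stock diluted into Tyrode's solution. Each fiber is used once as its own control. Readouts are percent change from control at 10 μM, and the maximum change with the concentration where it occurred.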
# [2] = species on record: Canis familiaris; assay: In vitro electrophysiological evaluation in canine cardiac Purkinje fibres reported as % change for action potential duration at a concentration of 10 uM; assay type: functional, Canis lupus familiaris, Purkinje fiber
# Outline: (§2)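 Canine cardiac Purkinje fibres, intracellular microelectrode recording, paced at a basic cycle length of 1 s. APD95 and Vmax read simultaneously. Compound: 10 mM stock in deionized water, diluted into Tyrode's solution, tested over the stated concentration range. Each fibre used once as its own control. Result is % change from control, given at 10 µM or as the maximum with its concentration. M = <10% decrease or an increase in Vmax.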
# [3] = system: Canis familiaris; assay: Heart rate was determined by intraduodenal administration of two dosages of 30 mg/kg (high dose) of compound in anesthetized dogs. Value was reported for experiment 2; assay type: functional, Canis lupus familiaris
# Outline: (§3)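 Anesthetized dogs given the compound intraduodenally, generally as two doses with the second a cumulative total (low/high). FRP and CT measured at 15, 30 and 45 min after dosing. HR and BP taken during nonpacing intervals. Values are percent change from control per animal. Activity criterion is FRP or CT prolonged ≥12%. Vehicle: 5% dextrose in water/tragacanth.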
# [4] = system: Canis familiaris; assay: Left ventricular refractory period was determined by intraduodenal administration of two dosages of 10 mg/kg (low dose) of compound in anesthetized dogs. Value was reported for experiment 2; assay type: functional, Canis lupus familiaris, Cardiac ventricle
# Outline: (§4)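 Anesthetized dogs, usually given two intraduodenal doses, with the second dose cumulative (low/high). Left ventricular FRP and CT were determined at 15, 30 and 45 min after dosing. HR and BP were measured during nonpacing intervals. Values are % change from control at low/high dose, for individual animals. The vehicle-stability set used 5% dextrose in water/tragacanth (n = 8).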
# [5] = system: Canis familiaris; assay: Mean arterial blood pressure was determined by intraduodenal administration of two dosages of 30 mg/kg(high dose) of compound in anesthetized dogs. Value was reported for experiment 2; assay type: functional, Canis lupus familiaris; outline: as §4
# [6] = species on record: Canis familiaris; assay: In vitro electrophysiological evaluation in canine cardiac ventricular muscle reported as % change for conduction time(CT) at 10 uM at 0.1-100 uM concentration range; assay type: functional, Canis lupus familiaris, Muscle tissue
# Outline: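 Canine right ventricular/papillary muscle strips in oxygenated Tyrode's, extracellular extra-stimulus conduction-interval method. FRP and CT are read from conduction-interval curves before and during rising concentrations. Compound is a 10 mM aqueous stock diluted into Tyrode's. Each strip is used once as its own control. Readouts are percent change from control at 10 μM, plus the maximum change with its concentration.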
# [7] = system: Canis familiaris; assay: Conduction time was determined by intraduodenal administration of two dosages of 30 mg/kg (high dose) of compound in anesthetized dogs. Value was reported for experiment 2; assay type: functional, Canis lupus familiaris; outline: as §3
# [8] = system: Canis familiaris; assay: Left ventricular refractory period was determined by intraduodenal administration of two dosages of 30 mg/kg (high dose)of compound in anesthetized dogs. Value was reported for experiment 2; assay type: functional, Canis lupus familiaris, Cardiac ventricle; outline: as §4
# [9] = species on record: Canis familiaris; assay: In vitro electrophysiological activity in canine cardiac occurred is 30 uM.; assay type: functional, Canis lupus familiaris, Heart
# [10] = species on record: Canis familiaris; assay: In vitro electrophysiological evaluation in canine cardiac Purkinje fibres reported as percent change Vmax at 10 uM at concentration range of 0.1-100 uM; assay type: functional; conditions: Canis lupus familiaris, Purkinje fiber; outline: as §1
# [11] = system: Canis familiaris; assay: Heart rate was determined by intraduodenal administration of two dosages of 30 mg/kg (high dose)of compound in anesthetized dogs. Value was reported for experiment 1; assay type: functional, Canis lupus familiaris; outline: as §3
# [12] = species on record: Canis familiaris; assay: In vitro electrophysiological evaluation in canine cardiac ventricular muscle reported as maximum % change for functional refractory period (FRP) at 0.1-100 uM concentration range; concentration at which it occurred is 10 uM.; parameters: species or system Canis lupus familiaris, Muscle tissue
# Outline: (§5)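 Canine right ventricle and papillary muscle strips in oxygenated Tyrode's solution, fitted with stimulating and recording electrodes. The extra-stimulus conduction-interval method was adapted for in vitro use. FRP and CT were read from a conduction-interval curve before and after various compound concentrations, and expressed as percent change from control. Compounds were taken from 10 mM deionized-water stock into Tyrode's. Each strip was used once as its own control.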
# [13] = species on record: Canis familiaris; assay: In vitro electrophysiological evaluation in canine cardiac Purkinje fibres reported as % change for action potential duration at 10 uM at 0.1-30 uM concentration range; assay type: functional, Canis lupus familiaris, Purkinje fiber; outline: as §2
# [14] = species on record: Canis familiaris; assay: In vitro electrophysiological evaluation in canine cardiac Purkinje fibres reported as percent change Vmax at 10 uM at concentration range of 0.1-30 uM; assay type: functional; conditions: Canis lupus familiaris, Purkinje fiber; outline: as §2
# [15] = system: Canis familiaris; assay: Left ventricular refractory period was determined by intraduodenal administration of two dosages(high dose) of 30 mg/kg of compound in anesthetized dogs. Value was reported for experiment 1; assay type: functional, Canis lupus familiaris, Cardiac ventricle; outline: as §4
# [16] = system: Canis familiaris; assay: Heart rate was determined by intraduodenal administration of two dosages of 10 mg/kg (low dose) of compound in anesthetized dogs. Value was reported for experiment 1; assay type: functional, Canis lupus familiaris; outline: as §3
# [17] = system: Canis familiaris; assay: Conduction time was determined by intraduodenal administration of two dosages of 10 mg/kg (low dose) of compound in anesthetized dogs. Value was reported for experiment 2; assay type: functional, Canis lupus familiaris
# Outline: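 Anesthetized dogs; compound given intraduodenally, generally as two doses, the second a cumulative (high) dose. LV functional refractory period and conduction time measured 15, 30 and 45 min after dosing; heart rate and blood pressure measured during nonpacing intervals. Values are % change from control, given per individual animal. Active if FRP or CT prolonged by ≥12%.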
# [18] = system: Canis familiaris; assay: Conduction time was determined by intraduodenal administration of two dosages of 10 mg/kg (low dose) of compound in anesthetized dogs. Value was reported for experiment 1; assay type: functional, Canis lupus familiaris; outline: as §3
# [19] = species on record: Canis familiaris; assay: In vitro electrophysiological activity in canine cardiac occurred is 50 uM.; assay type: functional, Canis lupus familiaris, Heart
# [20] = species on record: Canis familiaris; assay: In vitro electrophysiological evaluation in canine cardiac Purkinje fibres reported as % change for action potential duration at 10 uM at 5-50 uM concentration range; assay type: functional, Canis lupus familiaris, Purkinje fiber; outline: as §1
# [21] = system: Canis familiaris; assay: Mean arterial blood pressure was determined by intraduodenal administration of two dosages of 30 mg/kg (high dose)of compound in anesthetized dogs. Value was reported for experiment 1; assay type: functional, Canis lupus familiaris; outline: as §4
# [22] = species on record: Canis familiaris; assay: (§6) In vitro electrophysiological evaluation in canine cardiac occurred is 100 uM.; assay type: functional; conditions: Canis lupus familiaris; Heart
# [23] = system: Canis familiaris; assay: Conduction time was determined by intraduodenal administration of two dosages of 30 mg/kg (high dose)of compound in anesthetized dogs. Value was reported for experiment 1; assay type: functional, Canis lupus familiaris; outline: as §3
# [24] = species on record: Canis familiaris; assay: In vitro electrophysiological evaluation in canine cardiac ventricular muscle reported as % change for the functional refractory period (FRP) at 10 uM at concentration range of 0.1-100 uM; parameters: species or system Canis lupus familiaris, Muscle tissue; outline: as §5
# [25] = species on record: Canis familiaris; assay: In vitro electrophysiological evaluation in canine cardiac occurred is 30 uM.; assay type: functional; conditions: Canis lupus familiaris; Heart
# [26] = species on record: Canis familiaris; assay: In vitro electrophysiological evaluation in canine cardiac ventricular muscle reported as maximum % change for functional refractory period (FRP) at 0.1-100 uM concentration range; concentration at which it occurred is 100 uM.; parameters: species or system Canis lupus familiaris, Muscle tissue; outline: as §5
# [27] = system: Canis familiaris; assay: Heart rate was determined by intraduodenal administration of two dosages of 10 mg/kg (low dose) of compound in anesthetized dogs. Value was reported for experiment 2; assay type: functional, Canis lupus familiaris; outline: as §3
# [28] = species on record: Canis familiaris; assay: as §6; assay type: functional, organism-based; conditions: Canis lupus familiaris; Heart
# [29] = species on record: Canis familiaris; assay: In vitro electrophysiological activity in canine cardiac occurred is 100 uM.; assay type: functional, Canis lupus familiaris, Heart
# [30] = system: Canis familiaris; assay: Mean arterial blood pressure was determined by intraduodenal administration of two dosages of 10 mg/kg (low dose) of compound in anesthetized dogs. Value was reported for experiment 2; assay type: functional, Canis lupus familiaris; outline: as §4
# [31] = system: Canis familiaris; assay: Mean arterial blood pressure was determined by intraduodenal administration of two dosages of 10 mg/kg (low dose) of compound in anesthetized dogs. Value was reported for experiment 1; assay type: functional, Canis lupus familiaris; outline: as §4
# [32] = system: Canis familiaris; assay: Left ventricular refractory period was determined by intraduodenal administration of two dosages of 10 mg/kg (low dose) of compound in anesthetized dogs. Value was reported for experiment 1; assay type: functional, Canis lupus familiaris, Cardiac ventricle; outline: as §4
# [33] = species on record: Canis familiaris; assay: In vitro electrophysiological evaluation in canine cardiac Purkinje fibres reported as maximum percent change Vmax concentration range of 1-100 uM; Minimal (<10% decrease or increase in V max).; assay type: functional; conditions: Canis lupus familiaris; Purkinje fiber; outline: as §2
# [34] = species on record: Canis familiaris; assay: In vitro electrophysiological evaluation in canine cardiac Purkinje fibres reported as percent change Vmax at 10 uM at concentration range of 1-100 uM; Minimal (<10% decrease or increase in V max).; assay type: functional; conditions: Canis lupus familiaris, Purkinje fiber; outline: as §2
# [35] = species on record: Canis familiaris; assay: In vitro electrophysiological evaluation in canine cardiac ventricular muscle reported as maximum % change for conduction time(CT) at […] concentration range; Minimal (<10% decrease or increase in CT).; assay type: functional, Canis lupus familiaris, Muscle tissue; outline: as §5
# [36] = species on record: Canis familiaris; assay: In vitro electrophysiological evaluation in canine cardiac ventricular muscle reported as % change for conduction time(CT) at 10 uM at 0.1-100 uM concentration range; Minimal (<10% decrease or increase in CT).; assay type: functional, Canis lupus familiaris, Muscle tissue
# [37] = species on record: Canis familiaris; assay: In vitro electrophysiological evaluation in canine cardiac Purkinje fibres reported as % change for action potential duration at 10 uM at 1-100 uM concentration range; assay type: functional, Canis lupus familiaris, Purkinje fiber; outline: as §2
compound,measurement,setting,value
C=C[C@H]1CN2CC[C@H]1C[C@@H]2[C@@H](O)c1ccnc2ccc(OC)cc12 [QUINIDINE],Vmax,[1],-11%
same,APD95,[2],-9%
same,HR,[3],-39%
same,LV FRP,[4],16%
same,Mean blood pressure,[5],15%
same,CT,[6],17% and 11% and <10%
same,CT,[7],38%
same,LV FRP,[8],28%
same,APD95,[9],-39%
same,Vmax,[10],-10%
same,HR,[11],-42%
same,FRP,[12],22%
same,APD95,[13],-21%
same,Vmax,[14],< 10%
same,LV FRP,[15],20%
same,HR,[16],-22%
same,CT,[17],10%
same,CT,[18],7%
same,APD95,[19],-19%
same,APD95,[20],-9%
same,Mean blood pressure,[21],-4%
same,Vmax,[22],-40%
same,CT,[23],51%
same,FRP,[24],21% [middle of 4 runs]
same,Vmax,[25],-19%
same,FRP,[26],27% and 24% and 46%
same,HR,[27],-18%
same,Vmax,[28],-53%
same,APD95,[29],-24%
same,Mean blood pressure,[30],-7%
same,Mean blood pressure,[31],2%
same,LV FRP,[32],13%
CCOC(=O)C(CC1C(=O)C2CCN1CC2)C(=O)c1ccc(Cl)c([N+](=O)[O-])c1.Cl (configuration not stated),APD95,[2],0%
same,Vmax,[33],< 10%
same,Vmax,[34],< 10%
same,CT,[35],<10%
same,CT,[36],<10%
same,APD95,[37],-2%
same,Vmax,[22],-12%
same,FRP,[24],17%
same,FRP,[26],20%
same,APD95,[29],-2% and -7%
